Laboratory results as given in ChEMBL document CHEMBL1126740, “(S)- and (R)-8-(di-n-propylamino)-6,7,8,9-tetrahydro-3H-benz[e]indole-1-carbaldehyde: a new class of orally active 5-HT1A-receptor agonists” (J Med Chem, 1993).
The source made the active and inactive calls. No cut-off for these calls is given here.

Columns and labels:
[1] = organism: Rattus norvegicus; experiment: Compound was tested for 5-HT behavioral response in reserpine pretreated rats; +5HT syndrome; type: functional, organism-based
In short: (§1)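 Male Sprague-Dawley rats (200–300 g) were given reserpine 5 mg/kg sc 18 h before testing, then the test drug sc in the neck (n = 4). Motor activity was recorded by photocells for 30 min, with gross behaviour observed throughout. 5-HT syndrome: flat body posture, extended limbs, reciprocal forepaw treading. DA response: locomotion and stereotypies.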

[2] = tested on: Rattus norvegicus; experiment: In vivo evaluation for 5-HTP accumulation in the corpus striatum in male rats (sc); type: functional
In short: (§2)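 Male Sprague-Dawley rats were pretreated with reserpine 5 mg/kg sc 18 h before dosing. DOPA and 5-HTP in limbic system, striatum and hemispheres were measured by HPLC with electrochemical detection. Dose-response curves used 4–6 dose levels (n = 4) for each region; ED50 was estimated graphically. Partial responses are given as the maximal % reduction at the highest dose tested.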

[3] = tested on: Rattus norvegicus; experiment: In vivo evaluation for 5-HTP accumulation in the hemispheres in male rats (sc); type: functional; in short: as §2
[4] = tested on: Rattus norvegicus; experiment: In vivo evaluation for 5-HTP accumulation in the limbic system in male rats (sc); type: functional; in short: as §2
[5] = tested on: Rattus norvegicus; experiment: In vivo evaluation for DOPA accumulation in the limbic system in male rats (sc); type: functional; in short: as §2
[6] = tested on: Rattus norvegicus; experiment: Maximal reduction in percent (Partial response) of DOPA accumulation rat hemispheres at highest test dose of 4.0 uM/kg (sc); type: functional; in short: as §2
[7] = tested on: Rattus norvegicus; experiment: In vivo evaluation for DOPA accumulation in the corpus striatum in male rats (sc); type: functional; in short: as §2
[8] = organism: Rattus norvegicus; experiment: Compound was tested for 5HT, Dopamine agonist mediated response in reserpine pretreated rats; no change; type: functional, organism-based; in short: as §1
[9] = tested on: Rattus norvegicus; experiment: In vivo evaluation for DOPA accumulation in the hemispheres in male rats (sc); type: functional; in short: as §2
[10] = organism: Rattus norvegicus; experiment: Compound was tested for 5HT, Dopamine agonist mediated response in reserpine pretreated rats; mix DA, 5-HT syndrome; type: functional, organism-based; in short: as §1
[11] = tested on: Rattus norvegicus; experiment: Maximal reduction in percent (Partial response) of DOPA accumulation rat lhemispheres at highest test dose of 12.5 umol/kg (sc); type: functional; in short: as §2
[12] = biological target: D(2) dopamine receptor (Rattus norvegicus, UniProt P61169); experiment: Displacement of [3H]spiperone from dopamine receptor D2
In short: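 Rat striatal membranes in 50 mM potassium phosphate buffer (3 mg original tissue) incubated with 0.5 nM [3H]spiperone for 10 min at 37 °C. Nonspecific binding was defined with 10 μM 6,7-ADTN. Ki was calculated by Cheng–Prusoff; triplicates, 3–7 experiments.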

[13] = tested on: Rattus norvegicus; experiment: Maximal reduction in percent (Partial response) of DOPA accumulation rat lhemispheres at highest test dose of 2.0 uM/Kg (sc); type: functional; in short: as §2
[14] = biological target: T1, 5-hydroxytryptamine receptor 1A (Mus musculus, UniProt Q64264); experiment: In vitro binding affinity against 5-hydroxytryptamine 1A receptor using [3H]-8-OH-DPAT as radioligand in CHO cells (sc); type: cell-based, Cricetulus griseus
T1 sequence (Q64264 whole entry): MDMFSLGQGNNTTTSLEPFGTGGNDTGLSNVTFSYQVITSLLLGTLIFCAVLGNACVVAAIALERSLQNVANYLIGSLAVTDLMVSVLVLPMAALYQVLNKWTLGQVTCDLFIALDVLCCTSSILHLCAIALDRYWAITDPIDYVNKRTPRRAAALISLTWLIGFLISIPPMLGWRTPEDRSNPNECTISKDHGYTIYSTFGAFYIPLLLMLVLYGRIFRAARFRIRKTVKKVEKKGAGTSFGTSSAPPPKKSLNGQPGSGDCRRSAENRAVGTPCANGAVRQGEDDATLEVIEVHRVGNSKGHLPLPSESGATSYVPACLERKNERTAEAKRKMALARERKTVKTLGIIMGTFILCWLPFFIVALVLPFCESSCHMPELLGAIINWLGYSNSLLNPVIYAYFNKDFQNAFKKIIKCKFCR

[15] = biological target: T2, 5-hydroxytryptamine receptor 1A (Rattus norvegicus, UniProt P19327); experiment: In vitro binding affinity against 5-hydroxytryptamine 1A receptor using [3H]8-OH-DPAT
T2 sequence (P19327 whole entry): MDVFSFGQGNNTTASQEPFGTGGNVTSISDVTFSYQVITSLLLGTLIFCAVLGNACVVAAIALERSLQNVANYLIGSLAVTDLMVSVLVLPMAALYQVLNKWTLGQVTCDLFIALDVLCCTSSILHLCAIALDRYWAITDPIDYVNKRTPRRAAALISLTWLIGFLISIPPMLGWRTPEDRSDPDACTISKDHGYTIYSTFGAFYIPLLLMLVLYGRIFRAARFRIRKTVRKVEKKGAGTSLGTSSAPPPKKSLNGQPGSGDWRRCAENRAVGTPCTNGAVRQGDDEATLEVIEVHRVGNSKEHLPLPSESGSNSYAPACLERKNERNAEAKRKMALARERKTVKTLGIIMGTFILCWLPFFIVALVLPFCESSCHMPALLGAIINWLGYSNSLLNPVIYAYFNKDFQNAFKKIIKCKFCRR
In short: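 Rat whole-brain membranes (brainstem and cerebellum removed) in 50 mM Tris pH 8.0 containing NaCl, CaCl2, MgCl2 and 10 μM pargyline, 10 mg tissue per tube. Nonspecific binding was defined with 10 μM 5-HT. IC50 was taken by semi-log linear regression and Ki by Cheng–Prusoff; triplicates.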

[16] = Maximum concentration of the drug at 10 umol/dg administered perorally; type: ADME, organism-based; parameters: route oral; settings: in vivo, po
In short: (§3)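 Male Sprague-Dawley rats (300 g) with arterial catheters were dosed 24 h after surgery; orally dosed rats were starved 18 h beforehand. Blood was sampled at intervals up to 12 h and analysed by HPLC with fluorescence detection (ex 285, em 365) or by GC/MS. Cmax is in pmol/mL and tmax in min, mean ± SEM, n = 4–6.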

[17] = Maximum concentration of the drug at 2 umol/dg administered intravenously; type: ADME, organism-based; parameters: route intravenous; settings: in vivo, iv; in short: as §3
[18] = Area under curve at 10 uM/dg administered perorally; type: ADME; settings: po
In short: (§4)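 Male Sprague-Dawley rats (300 g) carrying arterial catheters, used 24 h after surgery; animals dosed orally were starved 18 h beforehand. Blood was sampled at intervals up to 12 h after dosing. Drug levels were measured by HPLC with fluorescence detection (ex 285, em 365) or by GC/MS, calibrated against spiked blank blood. AUC was taken from concentration-time curves; n = 4–6.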

[19] = Area under curve at 2 uM/dg administered intravenously; type: ADME; settings: iv; in short: as §4
[20] = Bioavailability in rat; type: ADME, organism-based; settings: in vivo
In short: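 Blood was drawn at intervals up to 12 h and assayed by HPLC-fluorescence or GC/MS against spiked blank-blood standards. F is the ratio of oral to intravenous areas under the blood concentration-time curves; n = 4–6.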

[21] = Half life of compound at 2 uM/dg administered intravenously; type: ADME, organism-based; settings: in vivo, iv; in short: as §4
[22] = biological target: D(2) dopamine receptor (Homo sapiens, UniProt P14416); experiment: In vitro binding affinity against dopamine receptor D2 using [3H]raclopride as radioligand in CHO cells (sc); type: cell-based, Cricetulus griseus
[23] = organism: Rattus norvegicus; experiment: Maximal reduction in percent (Partial response) of DOPA accumulation rat hemispheres at highest test dose; inactive; type: functional, organism-based; in short: as §2
[24] = organism: Rattus norvegicus; experiment: Maximal reduction in percent (Partial response) of DOPA accumulation rat limbic system at highest test dose; inactive; type: functional, organism-based
[25] = tested on: Rattus norvegicus; experiment: In vivo evaluation for 5-HTP accumulation in the corpus striatum in male rats (po); type: functional; in short: as §2
[26] = tested on: Rattus norvegicus; experiment: In vivo evaluation for 5-HTP accumulation in the hemispheres in male rats (po); type: functional; in short: as §2
[27] = tested on: Rattus norvegicus; experiment: In vivo evaluation for 5-HTP accumulation in the limbic system in male rats (po); type: functional; in short: as §2
[28] = tested on: Rattus norvegicus; experiment: In vivo evaluation for DOPA accumulation in the hemispheres in male rats at highest test dose; inactive; type: functional, organism-based; in short: as §2
[29] = tested on: Rattus norvegicus; experiment: Maximal reduction in percent (Partial response) of DOPA accumulation rat corpus striatum at highest test dose of 12.5 uM/Kg (sc); type: functional; in short: as §2
[30] = tested on: Rattus norvegicus; experiment: Maximal reduction in percent (Partial response) of DOPA accumulation rat limbic system at highest test dose of 12.5 uM/Kg (sc); type: functional
[31] = Ratio of ED50 values when the compound was administered subcutaneously to that of peroral administration; type: ADME
In short: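 Male Sprague-Dawley rats (200–300 g) pretreated with reserpine (5 mg/kg sc, 18 h earlier). Compound given sc or po. 5-HTP accumulation in the limbic system was measured by HPLC with electrochemical detection. ED50 values came from dose-response curves of 4–6 dose levels (n = 4), and the sc ED50 was divided by the po ED50.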

[32] = organism: Rattus norvegicus; experiment: Maximal reduction in percent (Partial response) of DOPA accumulation rat corpus striatum at highest test dose; inactive; type: functional, organism-based; in short: as §2
[33] = Time taken to reach the maximum concentration of compound at 2 uM/dg administered intravenously; type: ADME, organism-based; settings: in vivo, iv; in short: as §3

Chain of D(2) dopamine receptor (Rattus norvegicus, UniProt P61169) (P61169 whole entry): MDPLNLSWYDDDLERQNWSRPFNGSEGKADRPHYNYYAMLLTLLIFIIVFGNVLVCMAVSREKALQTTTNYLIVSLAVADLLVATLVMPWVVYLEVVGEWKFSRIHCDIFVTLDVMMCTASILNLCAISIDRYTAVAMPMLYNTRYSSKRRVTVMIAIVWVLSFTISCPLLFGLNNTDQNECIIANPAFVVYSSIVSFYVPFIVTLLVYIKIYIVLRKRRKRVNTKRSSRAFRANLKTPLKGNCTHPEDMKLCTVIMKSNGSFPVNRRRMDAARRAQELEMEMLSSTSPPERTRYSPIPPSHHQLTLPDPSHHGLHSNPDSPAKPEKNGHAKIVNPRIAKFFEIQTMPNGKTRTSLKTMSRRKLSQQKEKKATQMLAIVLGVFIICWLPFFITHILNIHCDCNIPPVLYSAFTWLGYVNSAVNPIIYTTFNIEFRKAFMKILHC
Chain of D(2) dopamine receptor (Homo sapiens, UniProt P14416) (P14416 whole entry): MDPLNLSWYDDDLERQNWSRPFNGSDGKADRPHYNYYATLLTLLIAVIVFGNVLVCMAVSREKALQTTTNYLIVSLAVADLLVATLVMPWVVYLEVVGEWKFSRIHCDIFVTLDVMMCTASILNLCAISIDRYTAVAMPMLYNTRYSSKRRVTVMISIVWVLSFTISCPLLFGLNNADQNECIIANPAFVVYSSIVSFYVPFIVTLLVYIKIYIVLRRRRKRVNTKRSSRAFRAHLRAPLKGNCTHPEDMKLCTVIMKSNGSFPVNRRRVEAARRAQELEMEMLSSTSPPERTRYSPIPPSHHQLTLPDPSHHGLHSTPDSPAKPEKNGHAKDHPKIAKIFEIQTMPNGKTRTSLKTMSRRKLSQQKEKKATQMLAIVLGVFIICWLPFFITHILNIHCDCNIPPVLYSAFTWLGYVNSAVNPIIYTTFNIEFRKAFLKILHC

Row | SMILES | Behavioral response [1] | ED50 [2] | ED50 [3] | ED50 [4] | ED50 [5] | ED50 [7] | Behavioral response [10] | Ki [12] | other results
1 | CN(C)C1CCc2ccc3[nH]ccc3c2C1 (racemic) | Active | 0.3 µmol/kg | 0.4 µmol/kg | 0.3 µmol/kg | 0.3 µmol/kg | 0.4 µmol/kg | – | – | Reduction [6]: 34%
2 | CN(C)[C@H]1CCc2ccc3[nH]ccc3c2C1 | – | 3.9 µmol/kg | 2.7 µmol/kg | 3.9 µmol/kg | 4.2 µmol/kg | 8 µmol/kg | – | – | Behavioral response [8]: inactive; ED50 [9]: 13 µmol/kg
3 | CCCN(CCC)C1CCc2ccc3[nH]ccc3c2C1 (racemic) | – | 0.08 µmol/kg | 0.11 µmol/kg | 0.1 µmol/kg | 0.18 µmol/kg | 0.28 µmol/kg | Active | 156 nM | Reduction [11]: 22%
4 | CN(C)[C@@H]1CCc2ccc3[nH]ccc3c2C1 | – | 0.1 µmol/kg | 0.4 µmol/kg | 0.4 µmol/kg | 0.3 µmol/kg | 0.4 µmol/kg | Active | – | Reduction [13]: 30%
5 | CCCN(CCC)[C@H]1CCc2ccc3[nH]cc(C(C)=O)c3c2C1 | Active | 0.08 µmol/kg | 0.095 µmol/kg | 0.09 µmol/kg | – | – | – | 3590 nM | Ki [14]: 0.2 nM; Ki [15]: 2 nM; Cmax [16]: 606 pM ml-1; Cmax [17]: 849 pM ml-1; AUC [18]: 2224 pM/h/g; AUC [19]: 607 pM/h/g; bioavailability [20]: 72%; half-life at 2 µM [21]: 60 min; Ki [22]: 423 nM; ED50 [23]: inactive; ED50 [24]: inactive; ED50 [25]: 1.1 µmol/kg; ED50 [26]: 1.1 µmol/kg; ED50 [27]: 0.5 µmol/kg; ED50 [28]: inactive; Reduction [29]: 25%; Reduction [30]: 37%; Ratio [31]: 18; ED50 [32]: inactive; Tmax at 2 µM [33]: 2 min
